Measurements as given in ChEMBL document CHEMBL3091284, “Hygrocins C-G, cytotoxic naphthoquinone ansamycins from gdmAI-disrupted Streptomyces sp. LZ35” (J Nat Prod, 2013).
The source made the active and inactive calls. No cut-off for these calls is given here.

Tests used:
Type in all cases: functional, cell-based
PC-3 [1] = test: Cytotoxicity against human PC3 cells by MTT assay
Method in brief: (§1)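 MTT viability/proliferation assay on human cancer lines (breast MDA-MB-431, prostate PC3, alveolar basal epithelial A549, colorectal SW620, hepatocellular HepG2). Compounds tested up to a maximum of 10 μM, with activity judged relative to control and IC50 derived. Cisplatin at 5 μg/mL served as positive control.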

[2] = Cytotoxicity against human MDA-MB-431 cells by MTT assay; method in brief: as §1
A549 = test: Cytotoxicity against human A549 cells assessed as growth inhibition up to 10 uM by MTT assay; method in brief: as §1
HepG2 = test: Cytotoxicity against human HepG2 cells assessed as growth inhibition up to 10 uM by MTT assay; method in brief: as §1
SW-620 = test: Cytotoxicity against human SW620 cells assessed as growth inhibition up to 10 uM by MTT assay; method in brief: as §1
PC-3 [3] = test: Cytotoxicity against human PC3 cells assessed as growth inhibition up to 10 uM by MTT assay; method in brief: as §1
Homo sapiens = species on record: Homo sapiens; test: Cytotoxicity against human MDA-MB-431 cells assessed as growth inhibition up to 10 uM by MTT assay; method in brief: as §1

SMILES	IC50 (PC-3 [1]) [µM]	IC50 [2] [µM]	growth inhibition (GI) (A549)	growth inhibition (GI) (HepG2)	growth inhibition (GI) (SW-620)	growth inhibition (GI) (PC-3 [3])	growth inhibition (GI) (Homo sapiens)
CC[C@@H]1/C=C/[C@H](C(C)O)OC(=O)/C(C)=C\[C@H]2C(=O)NC3=CC(=O)c4c(cc(C)c(O)c4C(=O)CC1)[C@@]32O (stereo partly specified)	4.5	3.3					
CC[C@@H]1/C=C/[C@H](O)[C@H](C)OC(=O)/C(C)=C\[C@H]2C(=O)NC3=CC(=O)c4c(cc(C)c(O)c4C(=O)CC1)[C@@]32O	1.9	0.5					
CCC1/C=C/[C@H](O)[C@H](C)OC(=O)[C@@]2(C)C=CC(=O)NC3=C2C(=O)c2c(cc(C)c(O)c2C(=O)CC1)C3=O (stereo partly specified)			inactive	inactive	inactive	inactive	inactive
CC[C@@H]1/C=C/[C@H](O)[C@H](C)OC(=O)/C(C)=C\[C@@H]2C(=O)NC3=CC(=O)c4c(cc(C)c(O)c4C(=O)CC1)[C@@]32O	5	3					
CCC1/C=C/[C@H](C(C)O)OC(=O)[C@@]2(C)C=CC(=O)NC3=C2C(=O)c2c(cc(C)c(O)c2C(=O)CC1)C3=O (stereo partly specified)			inactive	inactive	inactive	inactive	inactive
CC[C@@H]1/C=C/[C@H](O)[C@H](C)OC(=O)/C(C)=C/[C@@H]2C(=O)NC3=CC(=O)c4c(cc(C)c(O)c4C(=O)CC1)[C@@]32O			inactive	inactive	inactive	inactive	inactive
